Assay outcomes (PubChem)
APP 5'UTR act: activates APP 5'UTR luciferase reporter. SH-SY5Y APP 5'UTR luciferase reporter, luminescence; zero percent = DMSO vehicle wells. actives 1% (n = 190,000). activation, % at 2 µM;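 active = activation above a set limit, based on mean plus 3 SD of controls, cut at about 140% in these data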
STAT1 activator: activators of IFN-gamma induced STAT1 signaling | AID 932 | activation (% of control), % at 5.5 µM | NIH 3T3 STAT1-luciferase reporter, luminescence; 100% = IFN-gamma alone, no compound | actives 2.6% (n = 200,000);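 active = activation above the screen-wide mean activation plus 3 SD, cut at about 130% in these data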
NF-kB neuron act: raises NF-kB expression in human neuronal cells. NF-kB reporter expression; active compounds read high. fold change at 12.5 µM. actives 1.6% (n = 190,000); in the data active = fold change above about 3.3
FLuc stim CS: affects firefly luciferase, flagging false hits in luciferase stimulation screens; activation factor at 10 µM; AID 1027; ATPlite luciferase biochemical, luminescence, 10 min; 0 = ATP-free wells, 1 = DMSO control; 200,000 tested, under 10 active;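 active = luciferase activation factor, scaled between plate controls, of at least 2 with compound at 10 µM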
Target sequence (P08659 whole entry, looked up): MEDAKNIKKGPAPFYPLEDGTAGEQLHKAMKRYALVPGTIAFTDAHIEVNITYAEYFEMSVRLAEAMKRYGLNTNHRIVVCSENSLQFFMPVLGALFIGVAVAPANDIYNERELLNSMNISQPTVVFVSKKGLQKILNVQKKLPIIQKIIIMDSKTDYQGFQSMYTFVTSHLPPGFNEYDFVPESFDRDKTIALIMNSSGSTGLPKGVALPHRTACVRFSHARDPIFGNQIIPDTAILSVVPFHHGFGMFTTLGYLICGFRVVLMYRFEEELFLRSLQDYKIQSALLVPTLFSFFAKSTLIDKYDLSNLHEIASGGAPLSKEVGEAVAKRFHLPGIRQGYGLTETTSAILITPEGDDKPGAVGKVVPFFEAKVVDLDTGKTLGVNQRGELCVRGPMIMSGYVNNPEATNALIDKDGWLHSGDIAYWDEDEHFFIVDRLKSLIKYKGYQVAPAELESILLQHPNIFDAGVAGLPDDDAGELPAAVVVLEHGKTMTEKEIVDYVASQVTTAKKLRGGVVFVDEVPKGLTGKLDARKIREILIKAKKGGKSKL
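test system = cell-free luciferase reagent | medium = PBS as buffer for the ATP substrate | dosing = test compounds dosed from 2 mM stocks in 100% DMSO | incubation = 10 min at ambient temperature | detection = luminescence measurement of luciferase light output | benchmarks = low control with PBS replacing ATP, high control enzyme plus ATP without compound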
Pf gametocyte: inhibitors of late stage P. falciparum gametocyte viability; P. falciparum stage V gametocytes, ATP luminescence, 24 h; inhibition, % at 10.9 µM; actives 0.065% (n = 150,000);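 active = inhibition above the mean plus 3 SD of compounds within the control limits, set per campaign, cut at about 38% in these data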
FLuc inh counter: Photinus pyralis luciferase inhibition counter-screen | P08659 | ATPLite firefly luciferase biochemical luminescence, 10 min | inhibition, % at 10 µM | actives 1.5% (n = 200,000) | AID 1006;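 active = inhibition above about 50% when tested at 10 µM, limit read from the data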
Of the large screens only hits and unclear results are named; the others gave an inactive call. In the library only some 3.5% were active in any assay of this set; here they are far more common.

Cc1ccc(N2C(=O)c3ccccc3C2Nc2ccccc2F)nc1 (stereo unspecified)	none (no result: Pf gametocyte)
CC(=O)c1cnc2cc(-c3ccc(Cl)cc3)nn2c1C	STAT1 activator 137.7, NF-kB neuron act 3.59
Cc1ccc(NC(=O)c2noc3c2CCc2ccccc2-3)cc1	STAT1 activator 130.9 (no result: Pf gametocyte)
COc1ccc(/C=N/Nc2ncnc(Cl)c2N)cc1OC	none (no result: Pf gametocyte)
CN1CCN(c2c(F)cc3c(=O)c(C(=O)O)cn4c3c2OCN4C)CC1	none (no result: APP 5'UTR act, STAT1 activator, NF-kB neuron act, FLuc stim CS, FLuc inh counter)
COc1ccc(C2=NN(S(C)(=O)=O)C(c3ccc4nccnc4c3)C2)cc1 (stereo unspecified)	STAT1 activator 136
CC(C)C(NC(=O)c1ccccc1)C(=O)N/N=C\c1ccco1 (stereo unspecified)	none
COc1cccc2cc(-c3ccccc3)c(=O)oc12	APP 5'UTR act 152, STAT1 activator 142, NF-kB neuron act 4.7, FLuc inh counter 60
COc1ccc(-c2cn3c(C)c(C(=O)N4CCCc5ccccc54)sc3n2)cc1	none (no result: NF-kB neuron act, FLuc stim CS, Pf gametocyte, FLuc inh counter)
Cc1cc(C)nc(SCc2cc(=O)c(OC(=O)c3ccc(Br)o3)co2)n1	FLuc inh counter 60
S=C(Nc1ccccn1)Nc1ccccc1Cl	none
CC(=O)Nc1ccc(Nc2cc(C)nc3c(-c4ccccc4)cnn23)cc1	APP 5'UTR act 165, STAT1 activator 150 (no result: Pf gametocyte)
CN(C)c1ccc(N=Cc2nc(-c3ccccc3)oc2OC(=O)c2ccccc2)cc1	APP 5'UTR act 155
Cc1ccc(N2CCN(CC(O)COc3ccccc3)CC2)cc1 (stereo unspecified)	none (no result: APP 5'UTR act, STAT1 activator, NF-kB neuron act, FLuc stim CS, FLuc inh counter)
Oc1ccc(N2CCN(c3ncnc4sc5c(c34)CCC5)CC2)cc1	NF-kB neuron act 3.4 (no result: Pf gametocyte)
N/C(=N\OC(=O)c1ccc(F)cc1)c1nonc1N	none (no result: Pf gametocyte)
O=C(O)/C=C/c1ccc(S(=O)(=O)N2CCN(CCN3C(=O)C4C5C=CC(C5)C4C3=O)CC2)cc1 (stereo unspecified)	none (no result: APP 5'UTR act, STAT1 activator, NF-kB neuron act, FLuc stim CS, FLuc inh counter)
C/C(=N\OC(=O)c1c(-c2ccccc2Cl)noc1C)c1nccs1	none
O=c1c2c(nc3cc(-c4ccc(Cl)cc4)[nH]n13)CCS2	FLuc inh counter 59.8
O=C(NCCc1ccc(F)cc1)C1CCCCC1	none
Cc1cc(Nc2ccc([N+](=O)[O-])cc2)nc2ccccc12	none
COc1ccccc1N(Cc1cc(=O)[nH]c2ccccc12)C(=O)c1ccc([N+](=O)[O-])cc1	none (no result: APP 5'UTR act, STAT1 activator, NF-kB neuron act, FLuc stim CS, FLuc inh counter)
CC1(C)CC(=O)C2=C(C1)OC1=C(C(=O)CC(C)(C)C1)C2c1ccc(O)c([N+](=O)[O-])c1	none
CCOCCCNC(=O)C(c1ccc(Cl)cc1)N(Cc1cccs1)C(=O)CNC(C)=O (stereo unspecified)	none (no result: Pf gametocyte)
Cc1ccccc1C(=O)NCCSc1ccccc1	STAT1 activator 129.3, NF-kB neuron act 3.63 (no result: Pf gametocyte)
COC(=O)C(Cc1ccccc1)NC(=O)c1ccc(C)cc1 (stereo unspecified)	FLuc inh counter 60
CCOC(=O)c1cnc(Nc2nc3ccccc3o2)nc1C	NF-kB neuron act 3.5, FLuc inh counter 91 (no result: Pf gametocyte)
CC1(C)OC(=O)N(c2cccnc2)C1(C)O (stereo unspecified)	none (no result: Pf gametocyte)
Cc1ccc(N(C)S(=O)(=O)c2cccc(C(=O)Oc3ccc4c(C)cc(=O)oc4c3)c2)cc1	none (no result: Pf gametocyte)
N/C(=N\OC(=O)c1ccc(Cl)cc1Cl)c1ccccc1	APP 5'UTR act 174.2, FLuc inh counter 94.9 (no result: Pf gametocyte)
Cc1nc(-c2ccc(Cl)cc2)sc1C(=O)O	STAT1 activator 138
O=C(Nc1ccc2[nH]ccc2c1)c1cccs1	none (no result: APP 5'UTR act, STAT1 activator, NF-kB neuron act, FLuc stim CS, FLuc inh counter)
Cc1cc(C)cc(NC(=O)CSc2nnc(-c3ccccc3C)o2)c1	NF-kB neuron act 4.2
Cc1cc(C(=O)Cn2nc(C(=O)O)c3ccccc3c2=O)c(C)n1-c1cccc(C(F)(F)F)c1	none (no result: APP 5'UTR act, STAT1 activator, NF-kB neuron act, FLuc stim CS, FLuc inh counter)
O=c1/c(=C/c2ccc(O)c([N+](=O)[O-])c2)sc2nc3ccccc3n12	none
Cc1ccc(-c2nnc(N(C)C(=O)c3ccccn3)s2)cn1	none (no result: Pf gametocyte)
Cc1oc(=O)c(NC(=O)c2ccccc2)cc1C(N)=O	none (no result: Pf gametocyte)
O=C1c2ccccc2C(=O)N1CCSc1ccccc1	STAT1 activator 138 (no result: Pf gametocyte)
CCN=c1scc(C)n1/N=C/c1cc(Br)c(O)c(Br)c1	none
O=C(Nc1ccccc1)N1CC=C(c2ccc(F)cc2)CC1	STAT1 activator 142 (no result: Pf gametocyte)
Cc1cc(/C=C2/C(=N)N3C(=NC2=O)SN=C3S(C)(=O)=O)c(C)n1-c1ccc(F)cc1	FLuc inh counter 69.5
C[C@H]1COC2=C1C(=O)C(=O)c1c2ccc2c1CCCC2(C)C	STAT1 activator 128.7 (no result: Pf gametocyte)
Cc1[nH]n2c(=O)c3c(nc2c1-c1ccc(F)cc1)CCCC3	none
Cc1cc(N)n2ncc(-c3cccc(Br)c3)c2n1	STAT1 activator 142 (no result: Pf gametocyte)
O=C(NC1CC1)c1ccc2c(c1)S(=O)(=O)c1cc(Cl)ccc1C2=O	none (no result: APP 5'UTR act, STAT1 activator, NF-kB neuron act, FLuc stim CS, FLuc inh counter)
CC1CCC2(CC1)Nc1ccccc1C(=O)N2c1ccccc1 (stereo unspecified)	none (no result: Pf gametocyte)
Cc1cc(/C=N/NC(=O)C(O)(c2ccccc2)c2ccccc2)c(C)n1-c1ccccc1	none
COc1nccc(NCc2ccccc2)c1C#N	none (no result: APP 5'UTR act, STAT1 activator, NF-kB neuron act, FLuc stim CS, FLuc inh counter)
CCCc1cc(=O)[nH]c(SCC(=O)c2[nH]c(C)c(C(=O)OCC)c2C)n1	none
Cc1c(C(=O)OCCOc2ccccc2)[nH]c2c1C(=O)CCC2	NF-kB neuron act 3.53
CC(=O)OC(/C(O)=C(\C#N)c1nc2ccccc2[nH]1)c1ccccc1 (stereo unspecified)	NF-kB neuron act 3.64 (no result: Pf gametocyte)
COc1cccc(/C=N/Nc2nccnc2Cl)c1O	NF-kB neuron act 6.15, FLuc inh counter 83.8
Cc1cc(C)nc(Nc2n[nH]c(-c3ccc(C(C)(C)C)cc3)n2)n1	none (no result: Pf gametocyte)
N/C(=N\OC(=O)c1ccc(Cl)cc1Cl)c1cccnc1	STAT1 activator 128.6, NF-kB neuron act 6.31, FLuc inh counter 92.8
CC1CCC2C(=O)N(c3ccc(S(=O)(=O)c4ccccc4)cc3)C(=O)C2C1 (stereo unspecified)	none
COc1ccccc1N1C(=O)S/C(=C\c2cc(C)n(C)c2C)C1=O	STAT1 activator 137.0
c1ccc(C2=Nc3ccccc3OC2)cc1	STAT1 activator 132, NF-kB neuron act 4.8 (no result: Pf gametocyte)
Cc1cccc(NC(=O)Cc2noc3ccccc23)c1	STAT1 activator 140
CCCCNC(=O)N(C)c1nc2ccccc2s1	STAT1 activator 133
CCC(=O)Nc1ccccc1C(=O)OCC(=O)c1ccc2ccccc2c1	none
CCSc1ncc(/C=N/Nc2ccc(Cl)cc2)n1C	STAT1 activator 160, NF-kB neuron act 5.7
Cc1cc(/C=C2\SC(=S)NC2=O)c(C)n1-c1cccc(O)c1	none (no result: APP 5'UTR act, STAT1 activator, NF-kB neuron act, FLuc stim CS, FLuc inh counter)
CCOC(=O)c1ccc(OCC(=O)c2ccc(O)cc2O)cc1	FLuc inh counter 59 (no result: Pf gametocyte)
CCOC(=O)c1c(C)[nH]c(C(=O)CSc2nccc(C)n2)c1C	STAT1 activator 132
O=c1c2c3c(sc2ncn1/N=C/c1ccncc1)CCCC3	none
